Measurements as given in ChEMBL document CHEMBL4673376 (Bioorg Med Chem Lett, 2021).

Tests used:
Maltase-glucoamylase [1] = molecular target: T1, Maltase-glucoamylase (Homo sapiens, UniProt O43451); assay: Inhibition of human intestinal maltase; assay type: tissue-based, Intestine
Procedure, shortened: (§1)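 Enzyme preparations came from small intestine tissue (rat or human, as the line states). Inhibition is reported as IC50.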

[2] = Inhibition of rat intestinal isomaltase; assay type: tissue-based, Intestine; procedure, shortened: as §1
[3] = Inhibition of rat intestinal sucrase; assay type: tissue-based, Intestine; procedure, shortened: as §1
[4] = Inhibition of rat intestinal maltase; assay type: tissue-based, Intestine; procedure, shortened: as §1
Maltase-glucoamylase [5] = molecular target: T1, Maltase-glucoamylase; assay: Inhibition of recombinant human maltase-glucoamylase using p-nitrophenyl-alpha-D-glucopyranoside as substrate incubated for 35 mins by microtiter plate reader analysis
[6] = Inhibition of rat intestinal isomaltase using isomaltose as substrate incubated for 30 mins and immediately heated for 2 mins by glucose oxidase method; assay type: tissue-based, Intestine; procedure, shortened: as §1
[7] = Inhibition of rat intestinal sucrase using sucrose as substrate incubated for 30 mins and immediately heated for 2 mins by glucose oxidase method; assay type: tissue-based, Intestine; procedure, shortened: as §1
[8] = Inhibition of rat intestinal maltase using maltose as substrate incubated for 30 mins and immediately heated for 2 mins by glucose oxidase method; assay type: tissue-based, Intestine; procedure, shortened: as §1
Maltase-glucoamylase [9] = molecular target: T1, Maltase-glucoamylase; assay: Inhibition of human intestinal maltase using maltose as substrate incubated for 30 mins and immediately heated for 2 mins by glucose oxidase method; assay type: tissue-based, Intestine; procedure, shortened: as §1

T1 sequence (O43451 whole entry): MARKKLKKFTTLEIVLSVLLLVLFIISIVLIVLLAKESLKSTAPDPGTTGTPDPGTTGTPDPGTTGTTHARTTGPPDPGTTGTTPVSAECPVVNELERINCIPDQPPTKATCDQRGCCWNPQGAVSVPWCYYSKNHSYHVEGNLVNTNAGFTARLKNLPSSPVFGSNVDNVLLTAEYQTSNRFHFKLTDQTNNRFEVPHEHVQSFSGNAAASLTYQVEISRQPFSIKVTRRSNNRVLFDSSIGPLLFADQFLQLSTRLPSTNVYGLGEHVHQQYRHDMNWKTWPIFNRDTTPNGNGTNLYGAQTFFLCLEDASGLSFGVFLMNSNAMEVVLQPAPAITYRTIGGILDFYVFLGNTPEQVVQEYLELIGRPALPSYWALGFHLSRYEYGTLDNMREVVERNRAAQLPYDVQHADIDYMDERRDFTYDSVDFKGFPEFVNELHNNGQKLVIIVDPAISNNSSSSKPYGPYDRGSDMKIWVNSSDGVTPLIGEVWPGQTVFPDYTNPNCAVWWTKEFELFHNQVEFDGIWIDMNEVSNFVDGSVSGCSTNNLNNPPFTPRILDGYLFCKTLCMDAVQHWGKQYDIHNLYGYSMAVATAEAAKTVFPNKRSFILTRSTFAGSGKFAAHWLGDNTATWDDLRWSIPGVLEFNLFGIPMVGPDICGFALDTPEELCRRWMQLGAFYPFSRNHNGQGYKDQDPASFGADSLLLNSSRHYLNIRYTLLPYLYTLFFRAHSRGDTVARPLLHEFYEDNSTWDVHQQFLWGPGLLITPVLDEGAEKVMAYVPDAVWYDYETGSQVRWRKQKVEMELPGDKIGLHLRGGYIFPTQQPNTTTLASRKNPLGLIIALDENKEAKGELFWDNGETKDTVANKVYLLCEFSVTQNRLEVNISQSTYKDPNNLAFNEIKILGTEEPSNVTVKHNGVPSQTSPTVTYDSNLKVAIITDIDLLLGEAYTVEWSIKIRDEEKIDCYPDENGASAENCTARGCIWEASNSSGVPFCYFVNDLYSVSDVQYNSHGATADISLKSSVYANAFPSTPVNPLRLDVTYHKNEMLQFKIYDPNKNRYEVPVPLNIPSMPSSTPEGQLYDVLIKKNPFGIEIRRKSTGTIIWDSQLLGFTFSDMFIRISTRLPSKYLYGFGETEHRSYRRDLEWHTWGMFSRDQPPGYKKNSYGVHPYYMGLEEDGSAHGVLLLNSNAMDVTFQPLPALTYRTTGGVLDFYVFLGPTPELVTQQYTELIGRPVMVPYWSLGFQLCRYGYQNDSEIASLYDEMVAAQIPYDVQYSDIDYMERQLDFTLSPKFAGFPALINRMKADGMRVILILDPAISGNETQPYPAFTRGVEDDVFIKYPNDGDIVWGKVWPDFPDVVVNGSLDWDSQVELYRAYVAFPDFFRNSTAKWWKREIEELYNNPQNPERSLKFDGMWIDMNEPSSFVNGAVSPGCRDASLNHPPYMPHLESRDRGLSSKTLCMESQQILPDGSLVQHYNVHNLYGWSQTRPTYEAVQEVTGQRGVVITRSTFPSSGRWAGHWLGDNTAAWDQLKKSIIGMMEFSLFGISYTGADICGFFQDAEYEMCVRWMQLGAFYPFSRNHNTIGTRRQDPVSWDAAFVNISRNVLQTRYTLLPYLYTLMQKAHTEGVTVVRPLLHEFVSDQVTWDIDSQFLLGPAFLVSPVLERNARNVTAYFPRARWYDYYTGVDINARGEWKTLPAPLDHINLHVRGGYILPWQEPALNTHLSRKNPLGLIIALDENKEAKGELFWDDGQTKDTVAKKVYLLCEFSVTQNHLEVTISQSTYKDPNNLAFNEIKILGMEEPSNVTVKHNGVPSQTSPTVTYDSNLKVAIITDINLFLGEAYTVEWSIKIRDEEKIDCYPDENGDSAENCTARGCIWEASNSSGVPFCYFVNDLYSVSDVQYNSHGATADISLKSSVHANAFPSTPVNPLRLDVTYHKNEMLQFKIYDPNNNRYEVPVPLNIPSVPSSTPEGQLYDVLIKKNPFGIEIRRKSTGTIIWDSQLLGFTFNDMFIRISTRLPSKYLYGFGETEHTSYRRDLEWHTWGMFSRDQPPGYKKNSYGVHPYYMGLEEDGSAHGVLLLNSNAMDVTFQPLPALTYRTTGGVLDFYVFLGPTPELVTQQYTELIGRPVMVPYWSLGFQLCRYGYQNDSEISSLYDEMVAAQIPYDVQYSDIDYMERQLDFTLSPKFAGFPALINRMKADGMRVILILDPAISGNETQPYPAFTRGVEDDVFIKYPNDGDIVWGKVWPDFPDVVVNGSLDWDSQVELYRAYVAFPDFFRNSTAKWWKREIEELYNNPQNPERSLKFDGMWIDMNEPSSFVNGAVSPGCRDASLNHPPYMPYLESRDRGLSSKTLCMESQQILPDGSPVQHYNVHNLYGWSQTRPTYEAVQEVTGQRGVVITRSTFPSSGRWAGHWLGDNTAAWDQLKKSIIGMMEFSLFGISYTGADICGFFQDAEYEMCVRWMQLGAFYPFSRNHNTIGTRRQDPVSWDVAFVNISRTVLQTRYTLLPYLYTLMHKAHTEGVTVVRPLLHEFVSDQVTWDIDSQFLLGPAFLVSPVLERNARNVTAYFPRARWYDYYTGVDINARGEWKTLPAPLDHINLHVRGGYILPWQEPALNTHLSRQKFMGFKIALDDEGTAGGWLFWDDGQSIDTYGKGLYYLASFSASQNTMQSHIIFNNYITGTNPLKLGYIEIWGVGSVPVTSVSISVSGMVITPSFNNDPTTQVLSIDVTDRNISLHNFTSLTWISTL

| SMILES | IC50 (Maltase-glucoamylase [1]) | IC50 [2] | IC50 [3] | IC50 [4] | Ki (Maltase-glucoamylase [5]) | IC50 [6] | IC50 [7] | IC50 [8] | IC50 (Maltase-glucoamylase [9]) |
| --- | --- | --- | --- | --- | --- | --- | --- | --- | --- |
| CCCCCCCC[C@@H](O)[C@H](O)[C@H](O)C[S@+]1C[C@@H](O)[C@H](O)[C@H]1CO | 2 µM | 0.4 µM | 0.38 µM | 2.5 µM |  |  |  |  |  |
| CCCCCCCC[C@@H](O)[C@H](OS(=O)(=O)[O-])[C@H](O)C[S@+]1C[C@@H](O)[C@H](O)[C@H]1CO | 1.2 µM | 5.4 µM | 0.15 µM | 7.2 µM |  |  |  |  |  |
| CCC[C@@H](O)[C@H](O)[C@H](O)C[S@+]1C[C@@H](O)[C@H](O)[C@H]1CO | 5 µM | 0.49 µM | 1.4 µM | 4.8 µM |  |  |  |  |  |
| C[C@H]1O[C@H](O[C@H]2[C@H](O)[C@@H](O)[C@@H](O[C@H]3[C@H](O)[C@@H](O)C(O)O[C@@H]3CO)O[C@@H]2CO)[C@H](O)[C@@H](O)[C@@H]1N[C@H]1C=C(CO)[C@@H](O)[C@H](O)[C@H]1O (stereo partly specified) [ACARBOSE] |  | 645 µM | 1.5 µM | 1.7 µM |  |  |  |  |  |
| CCCCCCCCCC[C@@H](O)[C@H](OS(=O)(=O)[O-])[C@H](O)C[S@+]1C[C@@H](O)[C@H](O)[C@H]1CO | 1.5 µM | 4.4 µM | 0.17 µM | 6.3 µM |  |  |  |  |  |
| CCC[C@@H](O)[C@H](OS(=O)(=O)[O-])[C@H](O)C[S@+]1C[C@@H](O)[C@H](O)[C@H]1CO | 4.8 µM | 2.9 µM | 0.73 µM | 5.4 µM |  |  |  |  |  |
| CCCCCC[C@@H](O)[C@H](OS(=O)(=O)[O-])[C@H](O)C[S@+]1C[C@@H](O)[C@H](O)[C@H]1CO | 1.7 µM | 4.8 µM | 0.29 µM | 7.7 µM |  |  |  |  |  |
| CCCCCCCCCCCCCC[S@+]1C[C@@H](O)[C@H](O)[C@H]1CO |  |  |  |  | 6 µM |  |  |  |  |
| CCCC[S+]1C[C@@H](O)[C@H](O)[C@H]1CO (single isomer, unassigned) |  |  |  |  | 32 µM |  |  |  |  |
| O=S(=O)([O-])O[C@@H](CO)[C@H](O)C[S@+]1C[C@@H](O)[C@H](O)[C@H]1CO [SALACINOL] |  |  |  |  |  | 1.3 µM | 1.6 µM | 5.2 µM |  |
| [O-][C@@H](CO)[C@H](O)C[S@+]1C[C@@H](O)[C@H](O)[C@H]1CO [NEOSALACINOL] |  |  |  |  |  | 0.3 µM | 1.3 µM | 8 µM | 9 µM |
